According to ChEMBL document CHEMBL3272299, “Antineoplastic agents. 1. N-Protected vinyl, 1,2-dihaloethyl, and cyanomethyl esters of phenylalanine” (J Med Chem, 1977):
Activity calls are given as the source filed them. The rule behind the calls is not given here.

Tests used:
Ehrlich [1] = assay: Antitumor activity against mouse EAC allografted in CF1 mouse assessed as tumor volume at 33 mg/kg/day measured on day 7; format: functional
[2] = Acute toxicity in CF1 mouse; format: organism-based; conditions: in vivo
Ehrlich [3] = assay: Antitumor activity against mouse EAC allografted in CF1 mouse assessed as inhibition of tumor growth at 33 mg/kg/day measured on day 7; format: functional; conditions: 168 h
Ehrlich [4] = assay: Antitumor activity against mouse EAC allografted in CF1 mouse assessed as host survival at 33 mg/kg/day measured on day 7; format: functional, organism-based
P388 [5] = assay: Antitumor activity against mouse P388 cells allografted in DBA/2 mouse assessed as host survival at 20 mg/kg, ip qd; format: functional; conditions: route intraperitoneal
Summary of the method: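 P388 leukaemia cells were implanted on day 0 in male DBA/2 mice (20 g). Compound was dosed ip at 20 mg/kg/day. T/C survival values were calculated according to the NIH protocol. 5-Fluorouracil served as the internal standard.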

P388 [6] = assay: Antitumor activity against mouse P388 cells allografted in DBA/2 mouse assessed as tumor growth inhibition at 20 mg/kg, ip qd relative to control; format: functional; conditions: route intraperitoneal
[7] = Chemical stability of the compound by TLC analysis; format: physicochemical
[8] = Chemical stability of the compound assessed as optical rotation; format: physicochemical
W256 [9] = assay: Antitumor activity against rat Walker 256 cells allografted in Sprague-Dawley rat assessed as tumor growth inhibition at 2.5 mg/kg, ip qd relative to control; format: functional; conditions: route intraperitoneal
W256 [10] = assay: Antitumor activity against rat Walker 256 cells allografted in Sprague-Dawley rat assessed as host survival days at 2.5 mg/kg, ip qd; format: functional; conditions: route intraperitoneal
Summary of the method: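 Walker 256 ascites cells were implanted ip into male Sprague-Dawley rats (75 ± 10 g). Compound in 0.05% Tween-water was given ip at 2.5 mg/kg/day, and the day of death was recorded. T/C was calculated from the mean survival time per group according to the NIH protocol. Melphalan served as the internal standard.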

Compound	Activity (Ehrlich [1])	LD50 [2]	inhibition in vivo at 33 mg/kg/day (Ehrlich [3])	Survival (Ehrlich [4])	Survival (P388 [5])	T/C (P388 [6])	Stability [7]	Stability [8]	T/C (W256 [9])	Survival (W256 [10])
Cc1ccc(S(=O)(=O)N[C@@H](Cc2ccccc2)C(=O)C(=O)CCl)cc1	0.01 mL	210 µmol/kg	100%							
CCOC(=O)[C@H](Cc1ccccc1)NC(=O)/C=C/c1ccccc1	5 mL		0%	Active						
Sc1ncnc2nc[nH]c12 [MERCAPTOPURINE ANHYDROUS]	0.7 mL		99.6%	Active	12 days	148				
Cl.N#CCOC(=O)[C@@H](N)Cc1ccccc1	2.5 mL		9%				Stable	Stable		
C#CCOC(=O)[C@H](Cc1ccccc1)NC(=O)OCc1ccccc1	3.3 mL		54%							
O=C(/C=C/c1ccccc1)N[C@@H](Cc1ccccc1)C(=O)O	2.1 mL	740 µmol/kg	58%	Active						
O=C(N[C@@H](Cc1ccccc1)C(=O)N[C@@H](Cc1ccccc1)C(=O)OC(Br)CBr)OCc1ccccc1 (stereo partly drawn)	0.2 mL	780 µmol/kg	92%	Active						
C#CCN[C@@H](Cc1ccccc1)C(=O)OCC	3.7 mL		16%	Active						
C=COC(=O)[C@@H](N)Cc1ccccc1.Cl	2.2 mL		41%				Stable	Stable		
O=C(NC(Cc1ccccc1)C(=O)O)OCc1ccccc1 (racemic)	2.6 mL		52%							
O=C(N[C@H](CO)Cc1ccccc1)OCc1ccccc1	1.3 mL		55%	Active						
O=Cc1ccccc1 [BENZALDEHYDE]	0.8 mL		69%	Active						
N[C@@H](Cc1ccc(N(CCCl)CCCl)cc1)C(=O)O [MELPHALAN]	0.1 mL		99%	Active					305	23 days
C=CCOC(=O)[C@H](Cc1ccccc1)NC(=O)OCc1ccccc1	2.6 mL		24%	Active			Stable	Stable		
O=C(N[C@H](Cc1ccccc1)C(=O)O)OCc1ccccc1	4.3 mL		0%	Active						
O=C(N[C@@H](Cc1ccccc1)C(=O)O)OCc1ccccc1	0.6 mL	840 µmol/kg	75%	Active						
O=C(N[C@@H](Cc1ccccc1)C(=O)OC(Br)CBr)OCc1ccccc1 (stereo partly drawn)	0 mL	150 µmol/kg	100%	Active	6.7 days	83			305	23 days
O=C(N[C@@H](Cc1ccccc1)C(=O)O)c1ccccc1	1.3 mL		73%	Active						

Compound	Activity (Ehrlich [1])	LD50 [2]	inhibition in vivo at 33 mg/kg/day (Ehrlich [3])	Survival (Ehrlich [4])	Survival (P388 [5])	T/C (P388 [6])	Stability [7]	Stability [8]	T/C (W256 [9])	Survival (W256 [10])
O=C(O)CCCc1ccc(N(CCCl)CCCl)cc1 [CHLORAMBUCIL]		61 µmol/kg								
Cc1ccc(S(=O)(=O)N[C@@H](Cc2ccccc2)C(=O)O)cc1	0.5 mL		84%	Active						
N#CCOC(=O)[C@H](Cc1ccccc1)NC(=O)/C=C/c1ccccc1	2.8 mL		27%	Active			Stable	Stable		
N#CCOC(=O)[C@H](Cc1ccccc1)NC(=O)[C@H](Cc1ccccc1)NC(=O)OCc1ccccc1	1.5 mL		52%	Active			Stable	Stable		
N#CCOC(=O)[C@H](Cc1ccccc1)NC(=O)c1ccccc1	1.8 mL	360 µmol/kg	47%				Stable	Stable		
CC(=O)N[C@@H](Cc1ccccc1)C(=O)OCC#N	3.9 mL		16%	Active			Stable	Stable		
C=COC(=O)[C@@H](Cc1ccccc1)NC(=O)OCc1ccccc1	3.6 mL	1540 µmol/kg	36%	Active			Stable	Stable		
N[C@H](CO)Cc1ccccc1 [L-PHENYLALANINOL]	0.6 mL	500 µmol/kg	92%							
C=COC(=O)[C@H](Cc1ccccc1)NC(=O)c1ccccc1	2.1 mL		56.8%	Active			Stable	Stable		
CCOC(=O)[C@H](Cc1ccccc1)NC(=O)OCc1ccccc1	1.5 mL	1530 µmol/kg	57%	Active						
C=COC(=O)[C@H](Cc1ccccc1)NC(=O)[C@H](Cc1ccccc1)NC(=O)OCc1ccccc1	2.1 mL		43%				Stable	Stable		
C=COC(=O)C(Cc1ccccc1)NC(=O)OCc1ccccc1 (racemic)	1.3 mL	1540 µmol/kg	58%	Active			Stable	Stable		
O=C(N[C@@H](Cc1ccccc1)C(=O)OC(Cl)CCl)OCc1ccccc1 (stereo partly drawn)	0.8 mL	1260 µmol/kg	93%	Active						
C=COC[C@H](Cc1ccccc1)NC(=O)OCc1ccccc1	1.4 mL		47%				Stable	Stable		
N#CCOC(=O)[C@@H](Cc1ccccc1)NC(=O)OCc1ccccc1	1 mL	80 µmol/kg	72%				Stable	Stable		
C=CCOC(=O)C(Cc1ccccc1)NC(=O)OCc1ccccc1 (racemic)	0.6 mL		71%	Active			Stable	Stable		
C=COC(=O)[C@H](Cc1ccccc1)NS(=O)(=O)c1ccc(C)cc1	3.8 mL		56.8%				Stable	Stable		
N#CCOC(=O)C(Cc1ccccc1)NC(=O)OCc1ccccc1 (racemic)	0.4 mL	760 µmol/kg	86%	Active			Stable	Stable		
